Screening results as filed in PubChem BioAssay.
A selection: hits, their analogues and other compounds. The true share with any hit is near 1%.
LYPLA1 counter: counter-screen for PME1 inhibitors: inhibitors of human LYPLA1. AID 2174. 320,000 tested, 0.16% active. inhibition, % at 5.9 µM. O75608. recombinant LYPLA1, FP-Rh probe fluorescence polarization;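 active means inhibition above the mean of all tested compounds plus 3 SD, set per campaign, cut at about 14% in these data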;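 further: inhibitors block serine hydrolase probe labeling of LYPLA1 so polarization falls; 0% = enzyme with DMSO and 100% = wells lacking LYPLA1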
Target sequence (O75608 whole entry, looked up): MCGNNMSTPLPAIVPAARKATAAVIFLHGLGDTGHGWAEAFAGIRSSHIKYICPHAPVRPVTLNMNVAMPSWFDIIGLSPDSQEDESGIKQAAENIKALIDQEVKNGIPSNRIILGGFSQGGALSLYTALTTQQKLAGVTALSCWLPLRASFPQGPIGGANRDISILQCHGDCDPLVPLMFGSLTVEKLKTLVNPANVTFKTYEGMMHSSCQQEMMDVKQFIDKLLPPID
procasp3 activ: procaspase-3 (human) activation. recombinant procaspase-3 D3A, Ac-DEVD-pNA absorbance 405 nm. AID 463141. P42574. 330,000 tested, 0.11% active. activation, % at 8.5 µM;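 active means activation above the mean of all tested compounds plus 3 SD, cut at about 21% in these data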;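 further: 0% = DMSO alone and 100% = DMSO wells spiked with extra 5 µM PC-3 D3A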
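Test system: Procaspase-3 D3A mutant; medium: Zinc-free HEPES/NaCl buffer with 0.01% Triton X-100 at pH 7.4; reagent: DEVD-pNA substrate; doses: one concentration, 8.5 µM nominal, 0.8% DMSO; times: 1 h preincubation plus 2 h reaction at 25 °C; signal: Epi-absorbance at 405 nm of released p-nitroaniline, 0 and 120 min; replicates: singlicate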
LYPLA2 inh: counter-screen for PME1 inhibitors: inhibitors of human LYPLA2. recombinant LYPLA2, FP-Rh probe fluorescence polarization. 320,000 tested, 0.38% active. inhibition, % at 5.9 µM;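 active means inhibition above the screen-wide mean plus 3 SD, limit set per campaign, cut at about 26% in these data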;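 further: 0% = LYPLA2 with DMSO and 100% = wells lacking LYPLA2 enzyme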
proCasp7 act: counter-screen: procaspase-7 (human) activation | AID 463210 | activation, % at 8.5 µM | recombinant procaspase-7, Ac-DEVD-pNA absorbance 405 nm; D23A/D198A/D206A triple mutant, cannot self-cleave; scale: DMSO 0, 5 µM enzyme 100 | 330,000 tested, 0.093% active;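 active means percent activation above the screen-wide mean plus 3 SD, cut at about 25% in these data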
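Material: Procaspase-7 triple mutant (PC-7 D3A) | Quantity: 2 µM procaspase-7 mutant as dispensed | Reagent: DEVD-pNA substrate | Times: 1 h preincubation, 2 h reaction | Technique: 405 nm absorbance of p-nitroaniline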
PREPL inhibitor: inhibits the human prolyl oligopeptidase-like enzyme. inhibition, % at 5.96 µM. recombinant PREPL, fluorescence polarization activity-based probe. 320,000 tested, 0.68% active; in the data active means inhibition above about 43%;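 further: 0% = enzyme with DMSO and 100% = wells lacking enzyme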
Numbers without * were called inactive; . = not tested or not shown.

SMILES	LYPLA1 counter	procasp3 activ	LYPLA2 inh	proCasp7 act	PREPL inhibitor
CCOc1ccccc1N1CCN(Cc2cnc(-c3ccccc3)[nH]2)CC1	-2	4	0	6	-3
CN=C1c2cc3c(Br)c(OC)ccc3n2CCN1C	-1	1	-1	3	10
COc1cc(/C=C2/CCc3ccccc3C2=O)cc(OC)c1OC	5	2	30*	-6	7
C#CCOCCOCCOCCNc1nc(N2CCN(C(=O)CCCCCCCCCCNC(=O)[C@H](CO)n3cc(CCCCCN)nn3)CC2)nc(N2CCN(C(=O)CCCCCCCCCCNC(=O)[C@H](CCCN=C(N)N)n3cc(C[C@@H](C)CC)nn3)CC2)n1	-7	-17	-13	1	64*
CCC(C)NC(=O)CSc1ccc(Cl)cc1 (stereo not given)	3	1	16	0	-6
CNC(=O)CN1C(=O)CSc2nc(C)cc(C)c21	2	6	-3	4	2
CCOc1cc(CNc2cccc3ccccc23)cc(Br)c1OCC(=O)NC(C)(C)C	-1	-7	-1	-3	57*
CN1CCN(Cc2cc(COCc3ccccc3)c3cccnc3c2O)CC1	3	-10	6	-14	47*
CN(C)Cc1c(O)ccc2occ(C(=O)c3ccccc3)c12	0	-4	-2	-15	5
CN(C)c1ccc(/C=C/c2ccc3ccccc3n2)cc1	0	12	2	25	60*
CCOC(=O)c1sc(/N=C/N(C)C)c(C(=O)OCC)c1C	2	-7	5	5	10
C[C@@H]1O[C@@H](OC[C@H]2O[C@@H](Oc3cc(O)c4c(=O)cc(-c5ccc(O)c(O)c5)oc4c3)[C@H](O)[C@@H](O)[C@@H]2O)[C@H](O)[C@H](O)[C@H]1O	.	9	.	1	28
Clc1ccc(-n2nnnc2SCc2c(-c3ccccc3)nc3sccn23)cc1	-3	-3	1	2	-3
COC(=O)c1ccc(COc2ccccc2/C=N/NC(=O)c2cccnc2)cc1	-2	-7	36*	1	10
O=C(Nc1cccc2ccccc12)C(=O)C1C(=O)Nc2ccccc21 (stereo not given)	0	-4	9	-16	2
COc1ccc(N2CCN(C(=O)c3ccc(COc4ccc5c(C)cc(=O)oc5c4)cc3)CC2)cc1	4	7	63*	-9	10
Clc1cccc(Cl)c1Cn1ccc(C2CC2)n1	-1	5	-1	3	-5
Cc1ccc(OC(C)C(=O)Nc2ccccc2C(=O)N2CCOCC2)cc1 (stereo not given)	-4	0	1	2	-10
O=C(NC(=S)Nc1ccc(CN2CCOCC2)cc1)c1ccccc1[N+](=O)[O-]	-5	5	-2	3	3
O=C(O)c1cc([N+](=O)[O-])ccc1Nc1ccccc1	-1	-5	14	-9	17
COC(=O)c1ccc(OC(=O)CCN2C(=O)C3CCCCC3C2=O)cc1 (stereo not given)	-5	-4	2	-1	44*
CCOC(=O)C1CCN(C2=NC(=O)/C(=C/c3ccc(OC)c(OC)c3)S2)CC1	-2	-4	-2	9	1
O=C(Nc1cccc(S(=O)(=O)N2CCCC2)c1)c1ccc2ccccc2n1	-9	-3	-7	2	0
COc1cc(CNCc2ccccn2)ccc1OCc1ccc(Cl)c(Cl)c1	-2	0	1	5	49*
O=C(c1ccccc1NS(=O)(=O)c1cccc([N+](=O)[O-])c1)N1CCOCC1	3	26*	4	7	6
O=C(OCc1ccc(F)cc1)c1cc(S(=O)(=O)N2CCCCC2)ccc1N1CCOCC1	2	0	6	14	0
N#CC1=C(N)C(C#N)(C#N)[C@H](c2ccoc2)[C@H]2CN(Cc3ccccc3)CC=C12	1	-3	0	-8	52*
